ChEMBL document CHEMBL1137085, “Recognition of privileged structures by G-protein coupled receptors” (J Med Chem, 2004)

Tests used:
[1] = target: T1, Growth hormone secretagogue receptor type 1 (Homo sapiens, UniProt Q92847); assay: Inhibition against human growth hormone secretagogue (GHS) receptor; No binding detected
In short: (§1)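 Competition binding assay with ghrelin as tracer, run as previously described. IC50 values were derived from tracer displacement.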

Melanocortin receptor 4 [2] = target: T2, Melanocortin receptor 4 (Homo sapiens, UniProt P32245); assay: Inhibition against human melanocortin-4 (MC4) receptor
In short: (§2)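 BHK570 cells stably transfected with MC4 cDNA, with clones selected in G418/MTX medium. Membranes were homogenised in 20 mM Hepes pH 7.1, 5 mM MgCl2 and bacitracin. 10 μg membranes were incubated with 80 pM 125-labelled NDP-α-MSH and varying test concentrations in 25 mM HEPES pH 7.0 buffer (CaCl2, MgSO4, EGTA, tween 20, 0.1% HSA) for 2 h at 25 °C. Samples were filtered and washed with ice-cold saline, then counted; IC50 was determined.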

[3] = target: T1, Growth hormone secretagogue receptor type 1; assay: Inhibition against human growth hormone secretagogue (GHS) receptor; in short: as §1
[4] = target: 5-hydroxytryptamine receptor 6 (Homo sapiens, UniProt P50406); assay: Inhibition against human 5-hydroxytryptamine 6 receptor
[5] = target: Growth hormone secretagogue receptor type 1 (Sus scrofa, UniProt Q95254); assay: Inhibition against pig growth hormone secretagogue (GHS) receptor
[6] = target: T3, Type-1 angiotensin II receptor (Homo sapiens, UniProt P30556); assay: Inhibition against human angiotensin II receptor, type 1 (AG2-R)
T3 sequence (P30556 whole entry): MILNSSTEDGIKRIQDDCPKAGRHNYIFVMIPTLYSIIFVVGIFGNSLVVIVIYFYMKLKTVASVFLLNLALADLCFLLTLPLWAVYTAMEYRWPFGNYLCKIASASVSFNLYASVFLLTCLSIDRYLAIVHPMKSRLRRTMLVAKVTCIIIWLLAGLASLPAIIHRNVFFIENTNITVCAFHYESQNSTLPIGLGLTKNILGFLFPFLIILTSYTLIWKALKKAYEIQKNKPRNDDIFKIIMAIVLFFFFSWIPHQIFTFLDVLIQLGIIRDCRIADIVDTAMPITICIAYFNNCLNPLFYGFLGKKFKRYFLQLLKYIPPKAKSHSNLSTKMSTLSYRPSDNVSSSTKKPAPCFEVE
In short: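 Competition binding assay with saralasin as tracer, run externally by a contract lab following a published method. IC50 values were derived from tracer displacement.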

Melanocortin receptor 4 [7] = target: T2, Melanocortin receptor 4; assay: Inhibition against human melanocortin-4 (MC4) receptor; No binding detected; in short: as §2

T1 sequence (Q92847 whole entry): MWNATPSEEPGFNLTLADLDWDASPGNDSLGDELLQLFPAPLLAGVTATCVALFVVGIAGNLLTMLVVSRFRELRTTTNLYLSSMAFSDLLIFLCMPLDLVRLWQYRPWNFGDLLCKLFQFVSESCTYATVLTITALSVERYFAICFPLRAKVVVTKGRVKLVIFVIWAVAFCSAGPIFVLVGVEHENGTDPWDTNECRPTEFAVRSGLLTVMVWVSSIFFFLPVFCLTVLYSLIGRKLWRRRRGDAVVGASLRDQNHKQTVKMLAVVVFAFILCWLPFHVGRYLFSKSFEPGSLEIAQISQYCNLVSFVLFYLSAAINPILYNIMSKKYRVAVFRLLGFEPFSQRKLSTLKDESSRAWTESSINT
T2 sequence (P32245 whole entry): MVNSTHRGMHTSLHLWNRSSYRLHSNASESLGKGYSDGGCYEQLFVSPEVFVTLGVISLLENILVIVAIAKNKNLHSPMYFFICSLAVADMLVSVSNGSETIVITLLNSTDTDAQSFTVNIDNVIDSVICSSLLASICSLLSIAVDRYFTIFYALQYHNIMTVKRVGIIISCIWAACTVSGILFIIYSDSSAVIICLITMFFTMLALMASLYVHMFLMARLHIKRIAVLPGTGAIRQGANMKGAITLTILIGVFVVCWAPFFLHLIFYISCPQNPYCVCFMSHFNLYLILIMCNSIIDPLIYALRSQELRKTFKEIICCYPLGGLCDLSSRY
Growth hormone secretagogue receptor type 1 (Sus scrofa, UniProt Q95254), sequence (Q95254 whole entry): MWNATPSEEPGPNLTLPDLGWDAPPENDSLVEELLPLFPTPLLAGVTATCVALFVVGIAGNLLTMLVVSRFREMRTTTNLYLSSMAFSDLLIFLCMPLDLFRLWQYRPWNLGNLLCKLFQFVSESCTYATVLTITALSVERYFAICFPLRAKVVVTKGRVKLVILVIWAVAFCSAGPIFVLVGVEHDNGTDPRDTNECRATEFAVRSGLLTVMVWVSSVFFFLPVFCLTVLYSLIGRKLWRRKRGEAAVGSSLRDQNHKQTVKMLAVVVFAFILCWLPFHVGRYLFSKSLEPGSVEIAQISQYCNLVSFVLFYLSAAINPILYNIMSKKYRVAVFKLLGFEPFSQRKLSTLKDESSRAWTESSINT
5-hydroxytryptamine receptor 6, sequence (P50406 whole entry): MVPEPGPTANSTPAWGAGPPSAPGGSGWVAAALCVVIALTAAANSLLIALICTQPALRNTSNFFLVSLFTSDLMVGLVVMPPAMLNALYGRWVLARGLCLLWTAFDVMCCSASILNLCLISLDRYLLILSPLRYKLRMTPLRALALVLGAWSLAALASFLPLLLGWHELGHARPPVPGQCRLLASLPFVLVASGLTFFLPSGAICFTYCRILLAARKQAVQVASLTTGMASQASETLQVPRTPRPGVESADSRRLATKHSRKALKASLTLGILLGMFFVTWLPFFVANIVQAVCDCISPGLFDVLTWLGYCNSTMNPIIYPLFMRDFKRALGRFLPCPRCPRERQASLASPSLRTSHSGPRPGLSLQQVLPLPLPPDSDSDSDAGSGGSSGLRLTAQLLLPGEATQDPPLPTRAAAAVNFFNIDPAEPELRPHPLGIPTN

Q: How did the IC50 [1] turn out when `CCCCc1nc(Cl)c(CO)n1Cc1ccc(-c2ccccc2-c2nnn[nH]2)cc1` [LOSARTAN] was run?
A: Its IC50 is “Not Active”.

Q: For `Cc1ccc2[nH]c(-c3ccc(Br)cc3)c(CCCCCNC3CCCCC3)c2c1`, which IC50 (Melanocortin receptor 4 [2]) is on record?
A: The IC50 was 612 nM.

Q: What does the source list for `CS(=O)(=O)N1CC2(CCN(C(=O)[C@@H](Cc3ccc(Cl)cc3)NC(=O)C3Cc4ccccc4CN3)CC2)c2ccccc21` (some centres undefined)?
A: IC50 [3]: 190 nM; IC50 (Melanocortin receptor 4 [2]): 100 nM

Q: For `CN(C)CCCc1c(-c2cccc(Br)c2)[nH]c2ccccc12`, which IC50 [4] is on record?
A: Its IC50 is 0.7 nM.

Q: `CC(C)(N)CC(=O)N[C@@H]1CCc2ccccc2N(Cc2ccc(-c3ccccc3-c3nnn[nH]3)cc2)C1=O` was tested. Which IC50 [3] did it give?
A: Its IC50 is 2800 nM.

Q: What about the IC50 [5] of the same molecule?
A: The IC50 was 63 nM.

Q: What about the IC50 [6] of the same molecule?
A: The IC50 was 3.6 µM.

Q: How did the IC50 (Melanocortin receptor 4 [7]) turn out when `CC(C)(N)C(=O)N[C@H](COCc1ccccc1)C(=O)N1CCC2(CC1)CN(S(C)(=O)=O)c1ccccc12` [IBUTAMOREN] was run?
A: The IC50 was “Not Active”.
